Reference: ChEMBL document CHEMBL1158403, “Discovery of CP-533536: an EP2 receptor selective prostaglandin E2 (PGE2) agonist that induces local bone formation” (Bioorg Med Chem Lett, 2009)

What was measured:
[1] = molecular target: T1, Prostaglandin E2 receptor EP2 subtype (Rattus norvegicus, UniProt Q62928); experiment: Inhibition of rat EP2 receptor expressed in HEK293 cells; type: cell-based
Method in brief: (§1)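 Rat EP₂ or rat EP₄ receptor stably transfected into HEK-293 cells. Membranes were prepared from these cells for the receptor binding assay.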

[2] = molecular target: T2, Prostaglandin E2 receptor EP4 subtype (Rattus norvegicus, UniProt P43114); experiment: Inhibition of rat EP4 receptor expressed in HEK293 cells; type: cell-based; method in brief: as §1
[3] = molecular target: T1, Prostaglandin E2 receptor EP2 subtype; experiment: Agonist activity against rat EP2 receptor expressed in HEK293 cells assessed as stimulation of cAMP release; type: functional, cell-based
[4] = Half life in Sprague-Dawley rat at 1 mg/kg, iv; type: ADME, organism-based; design: dose 1 mg/kg, route intravenous; conditions: in vivo
Method in brief: (§2)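 Male Sprague–Dawley rats were given a single i.v. dose of 1 mg/kg. Half-life, clearance and steady-state volume of distribution were derived from the plasma pharmacokinetic profile.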

[5] = Clearance in Sprague-Dawley rat at 1 mg/kg, iv; type: ADME, organism-based; design: dose 1 mg/kg, route intravenous; conditions: in vivo; method in brief: as §2
[6] = Volume of distribution at steady state in Sprague-Dawley rat at 1 mg/kg, iv; type: ADME, organism-based; design: dose 1 mg/kg, route intravenous; conditions: in vivo, read-out: Vdss; method in brief: as §2
Rattus norvegicus [7] = experiment: Induction of bone formation in rat assessed as total bone area at 1 mg/kg by peripheral quantitative computerized tomography
Rattus norvegicus [8] = experiment: Induction of bone formation in rat assessed as total bone area at 3 mg/kg by peripheral quantitative computerized tomography
Rattus norvegicus [9] = experiment: Induction of bone formation in rat assessed as total bone area at 0.3 mg/kg by peripheral quantitative computerized tomography
Rattus norvegicus [10] = experiment: Induction of bone formation in rat assessed as bone mineral content at 1 mg/kg by peripheral quantitative computerized tomography
Rattus norvegicus [11] = experiment: Induction of bone formation in rat assessed as bone mineral density at 1 mg/kg by peripheral quantitative computerized tomography
Rattus norvegicus [12] = experiment: Induction of bone formation in rat assessed as bone mineral content at 3 mg/kg by peripheral quantitative computerized tomography
Rattus norvegicus [13] = experiment: Induction of bone formation in rat assessed as bone mineral density at 3 mg/kg by peripheral quantitative computerized tomography
Rattus norvegicus [14] = experiment: Induction of bone formation in rat assessed as bone mineral content at 0.3 mg/kg by peripheral quantitative computerized tomography
Rattus norvegicus [15] = experiment: Induction of bone formation in rat assessed as bone mineral density at 0.3 mg/kg by peripheral quantitative computerized tomography
[16] = molecular target: T2, Prostaglandin E2 receptor EP4 subtype; experiment: Agonist activity against rat EP4 receptor expressed in HEK293 cells assessed as stimulation of cAMP release; type: functional, cell-based

T2 sequence (P43114 whole entry): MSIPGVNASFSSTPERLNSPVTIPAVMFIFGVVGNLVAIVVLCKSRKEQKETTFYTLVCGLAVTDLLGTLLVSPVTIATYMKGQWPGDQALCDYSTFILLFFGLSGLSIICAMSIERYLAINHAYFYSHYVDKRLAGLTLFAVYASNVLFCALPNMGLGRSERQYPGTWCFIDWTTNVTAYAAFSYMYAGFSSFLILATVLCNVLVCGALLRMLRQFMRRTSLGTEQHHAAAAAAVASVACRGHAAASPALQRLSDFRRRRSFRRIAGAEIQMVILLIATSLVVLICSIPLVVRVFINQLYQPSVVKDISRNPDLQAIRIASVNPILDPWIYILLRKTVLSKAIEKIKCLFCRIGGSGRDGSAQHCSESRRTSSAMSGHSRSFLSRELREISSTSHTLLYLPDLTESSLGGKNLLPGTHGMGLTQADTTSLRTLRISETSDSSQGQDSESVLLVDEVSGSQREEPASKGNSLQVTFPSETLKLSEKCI
T1 sequence (Q62928 whole entry): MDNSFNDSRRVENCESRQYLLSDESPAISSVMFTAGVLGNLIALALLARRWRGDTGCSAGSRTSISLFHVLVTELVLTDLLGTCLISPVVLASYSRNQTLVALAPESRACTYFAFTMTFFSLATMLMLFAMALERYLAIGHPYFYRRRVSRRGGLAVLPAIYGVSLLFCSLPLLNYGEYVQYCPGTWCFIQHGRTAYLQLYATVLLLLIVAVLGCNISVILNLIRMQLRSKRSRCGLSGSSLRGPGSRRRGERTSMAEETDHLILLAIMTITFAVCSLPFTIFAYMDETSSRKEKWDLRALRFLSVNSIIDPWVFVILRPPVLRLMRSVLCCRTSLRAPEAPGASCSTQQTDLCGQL

Compound | IC50 [1] | IC50 [2] | EC50 [3] | further results
CCCCCC(O)CCCN(CCCCCC(=O)O)S(C)(=O)=O (centres undefined) | 910 nM | – | – | –
CCCCCC(O)CCCN(CCCCCCC(=O)O)S(C)(=O)=O (centres undefined) | 225 nM | 2530 nM | 134 nM | –
CCCCCC(=O)c1ccc(CN(CCCCCCC(=O)O)S(C)(=O)=O)cc1 | 636 nM | > 3200 nM | 887 nM | –
CCCCc1ccc(CN(CCCCCCC(=O)O)S(C)(=O)=O)cc1 | 160 nM | > 3200 nM | 94 nM | –
CCCCCC(O)CCCN(CCCCC(=O)O)S(C)(=O)=O (centres undefined) | > 3200 nM | – | – | –
CCCCc1ccc(CN(CCCCOCC(=O)O)S(C)(=O)=O)cc1 | 701 nM | > 3200 nM | 407 nM | –
CCCCc1ccc(CN(c2ccc(CCCC(=O)O)cc2)S(C)(=O)=O)cc1 | 654 nM | > 3200 nM | 587 nM | –
CCCCCC(O)c1ccc(CN(CCCCCCC(=O)O)S(C)(=O)=O)cc1 (centres undefined) | 93 nM | > 3200 nM | 44 nM | –
CCCCC[C@H](O)/C=C/[C@H]1[C@H](O)CC(=O)[C@@H]1C/C=C\CCCC(=O)O [DINOPROSTONE] | – | 2.1 nM | – | EC50 [16]: 0.7 nM
CCCCC(O)c1ccc(CN(CCCCCCC(=O)O)S(C)(=O)=O)cc1 (centres undefined) | 502 nM | > 3200 nM | 423 nM | –
CC(C)CC(O)CCCN(CCCCCCC(=O)O)S(C)(=O)=O (centres undefined) | 2500 nM | > 3200 nM | – | –

Now from value to molecule, other results behind:

IC50 [1] | IC50 [2] | EC50 [3] | Compound | further results
50 nM | > 3200 nM | 0.3 nM | CC(C)(C)c1ccc(CN(Cc2cccc(OCC(=O)O)c2)S(=O)(=O)c2cccnc2)cc1 | half-life [4]: 19.8 min; clearance [5]: 56 mL/min/kg; Vd [6]: 0.49 L/kg; Activity (Rattus norvegicus [7]): 4.4%; Activity (Rattus norvegicus [8]): 20.6%; Activity (Rattus norvegicus [9]): -4.7%; Activity (Rattus norvegicus [10]): 26.3%; Activity (Rattus norvegicus [11]): 20.7%; Activity (Rattus norvegicus [12]): 53.5%; Activity (Rattus norvegicus [13]): 27.5%; Activity (Rattus norvegicus [14]): 2.5%; Activity (Rattus norvegicus [15]): 7.5%
> 3200 nM | > 3200 nM | – | CCCCc1ccc(CN(c2cccc(CCC(=O)O)c2)S(C)(=O)=O)cc1 | –
379 nM | > 3200 nM | 48 nM | CC(C)(C)c1ccc(CN(Cc2cccc(CCC(=O)O)c2)S(C)(=O)=O)cc1 | –
590 nM | 2470 nM | – | CC(C)(C)c1ccc(CN(CCCCCCC(=O)O)S(C)(=O)=O)cc1 | –
270 nM | > 3200 nM | 34.4 nM | CCCCc1ccc(CN(Cc2cccc(CCC(=O)O)c2)S(C)(=O)=O)cc1 | –
833 nM | > 3200 nM | 413 nM | CCCCc1ccc(CN(CCc2ccc(CC(=O)O)cc2)S(C)(=O)=O)cc1 | –
278 nM | > 3200 nM | 0.2 nM | CC(C)(C)c1ccc(CN(Cc2cccc(CCC(=O)O)c2)S(=O)(=O)c2ccccc2)cc1 | –
63 nM | > 3200 nM | 1.1 nM | CC(C)(C)c1ccc(CN(Cc2cccc(CCC(=O)O)c2)S(=O)(=O)c2nccs2)cc1 | –
> 3200 nM | > 3200 nM | – | CCCCc1ccc(CN(Cc2ccccc2OCC(=O)O)S(C)(=O)=O)cc1 | –
52 nM | > 3200 nM | 2.3 nM | CC(C)(C)c1ccc(CN(Cc2cccc(CCC(=O)O)c2)S(=O)(=O)c2ccccn2)cc1 | –
494 nM | > 3200 nM | 103 nM | CCCCc1ccc(CN(c2ccccc2CCCC(=O)O)S(C)(=O)=O)cc1 | –
289 nM | > 3200 nM | 457 nM | CS(=O)(=O)N(CCCCCCC(=O)O)Cc1ccc(-c2ccccc2)cc1 | –
> 3200 nM | > 3200 nM | – | CC(C)(C)c1ccc(CN(Cc2cccc(CCC(=O)O)c2)S(=O)(=O)c2ccc(Cl)cc2)cc1 | –
3130 nM | > 3200 nM | – | CCCCc1ccc(CN(CCCOc2cccc(C(=O)O)c2)S(C)(=O)=O)cc1 | –
792 nM | > 3200 nM | 203 nM | CC(C)(C)c1ccc(CN(Cc2cccc(OCC(=O)O)c2)S(C)(=O)=O)cc1 | –
